Screens from PubChem BioAssay.
Rev-erbA mod: modulators of human Rev-erb alpha DNA binding; Rev-erbα–FITC-DNA binding, fluorescence polarization, 90 min; activity, % at 10 µM; 370,000 compounds, 0.79% hits;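 active means activity above about 14%, limit read from the data; passing the limit was not always enough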;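 further: 0% = DMSO wells with 35 nM protein and 100% = DMSO wells with 750 nM protein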
Target sequence (P20393 whole entry, looked up): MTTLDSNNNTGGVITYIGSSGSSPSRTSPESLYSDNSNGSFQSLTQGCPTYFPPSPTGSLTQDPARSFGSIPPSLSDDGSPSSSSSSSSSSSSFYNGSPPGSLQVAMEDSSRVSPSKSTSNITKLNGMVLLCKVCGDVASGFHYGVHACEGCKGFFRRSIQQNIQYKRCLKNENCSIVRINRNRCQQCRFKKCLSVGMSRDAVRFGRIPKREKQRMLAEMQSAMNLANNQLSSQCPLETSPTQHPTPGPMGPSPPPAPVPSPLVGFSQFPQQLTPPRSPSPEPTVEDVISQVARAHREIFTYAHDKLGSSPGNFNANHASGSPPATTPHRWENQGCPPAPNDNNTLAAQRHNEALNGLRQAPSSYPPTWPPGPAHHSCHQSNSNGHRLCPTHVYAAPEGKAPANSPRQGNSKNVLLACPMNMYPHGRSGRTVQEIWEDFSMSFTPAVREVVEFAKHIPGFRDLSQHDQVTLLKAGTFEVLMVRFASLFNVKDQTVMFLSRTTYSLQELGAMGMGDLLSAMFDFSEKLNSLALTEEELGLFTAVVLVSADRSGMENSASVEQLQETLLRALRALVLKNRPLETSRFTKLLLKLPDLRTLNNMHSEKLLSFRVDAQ
NR2E3 ag-1: activates human photoreceptor nuclear receptor NR2E3 | Q9Y5X4 | GST-NR2E3/biotin-RetCOR TR-FRET, 1536-well | inhibition of corepressor binding, % at 4.78 µM | 320,000 compounds, 0.12% hits;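 active means percent inhibition above the cutoff of mean plus 3 SD of all tested compounds, set per screening campaign, cut at about 20% in these data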;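 further: 0% = DMSO wells and 100% = biotin wells as full block of FRET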
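System: GST-NR2E3 and biotin-RetCOR proteins; probe or stimulus: 7 nM biotin-RetCOR; doses: compound at 4.8 µM, single dose; schedule: Compound–protein incubation for 5 h at 4 °C; detection: time-resolved FRET; read-out: percent inhibition; controls: biotin wells as high control, 0.6% DMSO wells as low control; format: 1536-well plates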
Neddylation inh: inhibitors of human cullin neddylation; TR-FRET cullin neddylation, biochemical; 360,000 compounds, 0.58% hits; calls only at 25 µM; in the data active means inhibition above about 36%
PG9 Ab binder: binds the HIV-1 gp120 antibody PG9 | TR-FRET gp120-PG9 antibody binding | inhibition, % at 6.7 µM | 360,000 compounds, 0.43% hits | AID 624416; in the data active means inhibition above about 8.5%
NR2E3 ag-2: activates human NR2E3 receptor; 360,000 compounds, 0.35% hits; CHO-S Gal4-NCOR/VP16-NR2E3 two-hybrid, luciferase; inhibition of corepressor binding, % at 3.98 µM; Q9Y5X4; AID 602229;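 active means inhibition above the mean of all tested compounds plus 3 SD, cut at about 70% in these data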;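 further: 0% = DMSO with NR2E3 transfected cells and 100% = cells lacking NR2E3 construct; higher means lower luciferase signal from less NR2E3 corepressor binding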
NR2E3 ag confirm: confirmation of human NR2E3 agonists; inhibition, % at 3.98 µM; 2,300 compounds, 51% hits; shares compounds with NR2E3 ag-2; CHO-S mammalian two-hybrid NR2E3-NCOR, luciferase luminescence;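 active means average inhibition above a cutoff equal to the mean inhibition of all tested compounds plus one SD, cut at about 70% in these data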;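 further: 0% = DMSO in NR2E3 cells and 100% = DMSO in cells lacking NR2E3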
GAL4-VP16 luc: GAL4-VP16 reporter inhibition in NR2E3 agonist counterscreen. shares compounds with NR2E3 ag-2. CHO-S GAL4-VP16 luciferase reporter, luminescence. inhibition, % at 3.98 µM. 2,300 compounds, 29% hits. AID 624379;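 active means mean inhibition above a cutoff equal to the average over all tested compounds plus one standard deviation, cut at about 70% in these data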;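 further: luciferase from a UAS reporter driven by GAL4-VP16 transactivation; 0% = DMSO with VP16-transfected cells and 100% = DMSO with cells lacking VP16; higher means less reporter light so more repression of VP16 activity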
Active calls of the source: *; i = inactive; nt = not tested or not shown. Shown are actives, neighbours in structure and some others; about 2% of the full set was active somewhere.

SMILES	Rev-erbA mod	NR2E3 ag-1	Neddylation inh	PG9 Ab binder	NR2E3 ag-2	NR2E3 ag confirm	GAL4-VP16 luc
C=CCC1(CC=C)CCCN1C(=O)c1cc(COc2cncc(Cl)c2)on1	-0.3	-0.2	i	-1.8	89.6*	86.6*	69.2
Cc1ccccc1-c1cc(C(=O)Nc2sc(C(=O)OC(C)C)c(C)c2C#N)c2ccccc2n1	2.6	-3.1	i	-1.8	92.2*	99.9*	88.4*
CN(Cc1ccccc1)C(=O)c1csc([C@@H]2O[C@H](CO)[C@H](O)[C@H](O)[C@H]2O)n1	-7.0	nt	i	-1.4	10.6	nt	nt
O=C(c1cc(COc2cccc(C(F)(F)F)c2)on1)N1CCC(c2ccncc2)CC1	3.4	1.4	i	0.4	100.9*	98.2*	79.5*
Cc1ccc(CN2C(=O)C(C)Nc3ncnc(N4CCN(c5ccccn5)CC4)c32)cc1 (centres undefined)	-4.0	0.8	i	0.9	-10.1	nt	nt
CCN(CC)C(=O)c1oc2ccc(S(=O)(=O)N3CC(C)CC(C)C3)cc2c1C (centres undefined)	6.4	2.7	i	-1.9	93.5*	91.4*	72.5*
CCCCn1c(CN2CCN(c3cccc(Cl)c3)CC2)nc2c1c(=O)n(C)c(=O)n2C	0.4	-0.8	i	0.3	-13.8	nt	nt
O=C1C=CC2(C=C1)O[C@H](Cc1ccccc1)[C@@H](Cc1ccccc1)O2	3.4	nt	i	2.2	100.4*	99.6*	67.6
CCCCc1c(-c2ccccc2OC)ncn1Cc1c(F)cccc1F	-2.4	nt	nt	-0.9	nt	nt	nt
COc1ccc(CN(C)Cc2nc(Cc3cccc(F)c3)no2)c2cccnc12	-3.5	3.4	i	-1.8	80.4*	92.4*	80.7*
N#Cc1cccc(NC(=O)OC2CC3CC2[C@H]2CCCCN2[C@H]3Cc2ccccc2)c1 (some centres undefined)	7.0	nt	nt	nt	nt	nt	nt
N#CCSc1nnc(-c2sc3ccccc3c2Cl)o1	-3.2	-2.2	i	-2.6	-9.1	nt	nt
O=C(COC(=O)c1cc([N+](=O)[O-])ccc1N1CCOCC1)Nc1ccc(Cl)cn1	7.8	-1.1	i	-1.7	78.3*	82.1*	27.6
Cc1ccc(NC(=S)N/N=C2\CCCCC2C)cc1 (centres undefined)	-1.8	3.1	i	2.1	-70.3	nt	nt
O=C(CSc1nnc(NC(=O)C2CC2)s1)NCc1ccccc1	1.5	1.8	i	-0.6	68.1	-24.6	-8.6
Cn1cncc1[C@@](N)(c1ccc(Cl)cc1)c1ccc2c(c1)c(-c1cccc(Cl)c1)cc(=O)n2C	14.5	nt	nt	nt	nt	nt	nt
CCc1ccc(CN(C)C(=O)c2cc(COc3ccc(-n4cncn4)cc3)on2)cc1	-3.6	1.6	i	0.9	80.4*	43.2	44.2
O=S(=O)(Nc1ccc2c(c1)OCCO2)c1ccc(F)c(F)c1	-7.6	-2.4	i	-0.9	36.9	nt	nt
NNc1nnc2c3cc(F)ccc3n(Cc3ccccc3)c2n1	3.5	1.5	i	-1.3	-28.2	nt	nt
Cc1c(NC(=O)c2ccc(N3CCCC3)c([N+](=O)[O-])c2)cccc1-c1nc2ccccc2s1	4.5	0.1	i	-1.1	-39.4	nt	nt
CCc1nc2ccc(C(=O)NCc3ccc4c(c3)OCO4)cn2c1N(C)Cc1ccc(OC)cc1	10.5	nt	i	-0.9	12.0	nt	nt
Cc1c(C(C)C)c(=O)n(-c2ccc(S(=O)(=O)NCc3ccccc3)cc2)n1C	0.3	0.7	i	-3.7	81.4*	94.2*	81.2*
COc1ccc(OC)c(S(=O)(=O)Nc2ccc(Oc3ccccc3)cc2)c1	-0.6	3.0	i	-1.5	64.7	80.4*	57.0
O=C(NC1CCCC1)c1ccc(COc2ccccc2)o1	-4.5	nt	nt	nt	nt	nt	nt
CO[C@H]1O[C@H](CNC(=O)N(CCCl)N=O)[C@@H](O)[C@H](O)[C@H]1O	-6.3	nt	nt	nt	nt	nt	nt
SMILES	Rev-erbA mod	NR2E3 ag-1	Neddylation inh	PG9 Ab binder	NR2E3 ag-2	NR2E3 ag confirm	GAL4-VP16 luc
O=C(Nc1ccc(Br)cn1)c1ccc2ccccc2c1	2.8	1.2	i	-0.2	-91.4	nt	nt
CC(=O)Nc1ccc(-c2nnc(SCC(=O)Nc3ccc4c(c3)oc3ccccc34)n2C)cc1	-0.9	2.3	nt	1.2	-15.2	nt	nt
C=C1C(=O)[C@@]23[C@H](O)C[C@@H]4C(C)(C)CC[C@H](O)[C@@]4(C)[C@@H]2CC[C@@H]1[C@H]3O	-4.5	5.6	i	-0.7	65.8	-12.8	-91.9
Cc1cc(C(=O)CSc2nc3ccc(Cl)cc3[nH]2)c(C)n1CC1CCCO1 (centres undefined)	0.7	0.4	i	0.0	57.0	80.2*	63.8
FC(F)(F)c1cccc(Cc2noc(CN3CCC(c4ccncc4)CC3)n2)c1	-3.1	1.3	i	0.5	48.9	78.4*	69.8
COCC(C)n1c(C)cc(C(=O)CSc2nc3ccccc3c(=O)[nH]2)c1C (centres undefined)	-2.3	1.3	i	0.3	51.0	63.8	52.0
O=C(CSc1nnc(Cn2nnc3ccccc32)o1)N(Cc1ccc(Cl)cc1)c1ccccc1	-0.9	5.0	i	-2.7	81.0*	94.0*	81.0*
CC1(C)S[C@@H]2[C@@H](N3C(=O)[C@@H](c4ccccc4)NC3(C)C)C(=O)N2[C@H]1C(=O)O	-6.4	nt	nt	nt	nt	nt	nt
CC(=O)Nc1ccc(S(=O)(=O)N2CCN=C2SCc2cccc(C)c2)cc1	-1.1	1.6	i	-1.5	13.1	nt	nt
O=C(CCCn1c(=S)[nH]c2cc3c(cc2c1=O)OCO3)N1CCN(c2ccc(Cl)cc2)CC1	20.5	2.1	i	4.0	3.4	nt	nt
CC(C)OC(=O)N(C)C[C@@H]1OCc2cnnn2CCCC(=O)N([C@H](C)CO)C[C@@H]1C	-9.5	nt	i	-0.2	2.9	nt	nt
Nc1c(C(=O)Nc2ccc3c(c2)OCCO3)nnn1Cc1ccc(Cl)cc1	-4.7	-0.7	i	-0.5	-126.4	nt	nt
Cc1cc(C)cc(N(CCC#N)C(=O)CSc2nc3ccccc3c(=O)[nH]2)c1	12.4	nt	i	2.8	-19.9	nt	nt
CN(Cc1ccc(F)cc1)C(=O)c1cc(COc2ccc(-n3cncn3)cc2)on1	-4.6	nt	i	0.3	72.7*	60.9	62.7
COc1ccc(NS(=O)(=O)c2ccc3c(c2)OCCO3)cc1OC	-2.2	2.3	i	3.3	99.9*	83.7*	73.2*
Cc1ccccc1/C=N/Nc1nc2ccccc2[nH]1	5.2	4.4	i	-3.7	-46.5	nt	nt
Cc1cc(C(=O)NC2CCCc3c2cnn3-c2cccc(C)c2C)no1 (centres undefined)	-1.4	-0.7	i	-0.2	12.5	nt	nt
C[Si](C)(C)O[Si](C)(C)O[Si](C)(C)C	-4.2	nt	nt	nt	nt	nt	nt
CC(=O)N[C@@H](C=O)[C@@H](O)[C@@H](O)[C@H](O)CO	-1.6	nt	nt	nt	nt	nt	nt
Cc1cc(NC2CCCC2)n2ncc(-c3ccccc3)c2n1	3.4	-1.3	nt	1.3	55.7	21.1	-67.0
Cc1ccc(S(=O)(=O)N2[C@@H](c3ccc(C(C)(C)C)cc3)C(C(=O)O)=CC[C@H]2c2cccs2)cc1	0.4	nt	i	0.0	51.4	-4.5	-5.5
O=C(CSc1nnc(NC(=O)c2c(F)cccc2F)s1)NCc1ccc(F)cc1	-4.2	3.8	i	-1.4	-16.1	nt	nt
